Mdm2 MdmX PPI: disrupts the human Mdm2-MdmX interaction; O15151+Q00987; SaOS-2 split-luciferase Mdm2/MdmX complementation, luminescence; AID 485346; 3% of 330,000 active; inhibition, % at 8 µM;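 active = inhibition of at least 50% at 8 µM in the primary screen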
UPR XBP1 act: adaptive UPR (XBP1) activation; CHO-XBP1 luciferase reporter, IRE1-XBP1 UPR activation, luminescence; percent of tunicamycin response, DMSO as zero; 0.33% of 330,000 active; activation, % at 20 µM; AID 463104;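 active = versus positive control, 20 µM dose yields 30% or more activation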;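 also: 100% = tunicamycin at 10 µg/mL and 0% = DMSO only wells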
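Material: CHO-XBP1 cells stably carrying IRE1-XBP1-driven luciferase reporter | Medium: F12 with 10% serum | Compound dosing: 20 µM single concentration, DMSO 1% | Incubation: Overnight seeding at 37 °C, 6 h compound treatment at 37 °C | Detection: Steady-Glo luminescence read | Read-out basis: % activation of reporter signal versus tunicamycin and DMSO controls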
B2AR ag: human beta-2 adrenergic receptor agonism by FAP | P07550 | Am2.2-beta2AR cells, FAP receptor internalization, flow cytometry | response, % (test concentration not listed) | 0.43% of 340,000 active | AID 504454;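 active = response above a set limit, near 3 SD of response in nonfluorescent compounds, cut at about 42% in these data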
UPR CHOP act: apoptotic UPR (CHOP) activation. CHO-CHOP luciferase reporter, luminescence; percent of tunicamycin response over DMSO baseline. activation, % at 10 µM. 0.34% of 330,000 active. AID 449763;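 active = at 10 µM dose, activation of 40% or more, normalized to positive control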;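 also: 100% = tunicamycin at 10 µg/mL and 0% = DMSO alone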
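System: CHO CHOP reporter cells. Amount: 500 cells per well. Buffer or medium: F12 medium, 10% FBS. Compound dosing: one dose, 10 µM in 0.5% DMSO. Incubation: 6 h compound exposure at 37 °C after overnight seeding. Technique: Steady-Glo luciferase luminescence. Benchmarks: tunicamycin and DMSO controls.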
Mdm2 ligase inh: Mdm2 E3 ligase (human) inhibition; Q00987; cell-based MDM2 ubiquitination luciferase reporter, 2 h; 0 = plate control, 100 = twice control, blank-subtracted; signal enhancement, % at 5 µM; 0.11% of 210,000 active; AID 1230;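 active = signal enhancement of 30% or more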;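 also: luminescence tracks abundance of the self-degrading MDM2-luciferase fusion protein; higher signal means inhibition of MDM2 E3 ligase activity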
Target sequence (Q00987 whole entry, looked up, the tested form may be a part): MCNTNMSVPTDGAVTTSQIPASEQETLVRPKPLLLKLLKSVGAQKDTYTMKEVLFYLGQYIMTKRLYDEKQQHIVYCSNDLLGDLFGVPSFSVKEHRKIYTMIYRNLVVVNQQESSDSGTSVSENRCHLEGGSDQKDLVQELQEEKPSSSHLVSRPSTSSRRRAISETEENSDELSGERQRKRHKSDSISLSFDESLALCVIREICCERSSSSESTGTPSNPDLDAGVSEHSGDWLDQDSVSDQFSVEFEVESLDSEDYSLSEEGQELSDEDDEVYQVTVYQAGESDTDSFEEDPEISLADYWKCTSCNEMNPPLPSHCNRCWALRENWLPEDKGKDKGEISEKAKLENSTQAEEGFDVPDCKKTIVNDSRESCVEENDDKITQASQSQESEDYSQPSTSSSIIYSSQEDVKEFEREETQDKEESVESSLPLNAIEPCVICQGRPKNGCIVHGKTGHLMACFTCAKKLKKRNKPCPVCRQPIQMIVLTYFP
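Material: stable MDM2–luciferase fusion reporter cells / Quantity: 2000 cells/well / Dosing: single 5 µM compound dose, 0.2% final DMSO / Buffer or medium: DMEM / Schedule: 4 h cell settling then 2 h compound exposure, 37 °C / Detection: luminescence with SteadyLite reagent, 15 min at room temperature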
Dynein transport: dynein cargo transport inhibition. 0.47% of 220,000 active. 3617.4 mouse cells, GR-EGFP nuclear translocation imaging; test concentration mostly 20 µM; stimulated with dexamethasone, 1 µM; hits give low values. z-score, hits read low;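 active = plate z-score of nuclear minus cytoplasmic receptor signal below a set negative limit, without overly bright fluorescence or cell loss, cut at about -3.5 in these data, passing the limit was not always enough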;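 also: z-score of nuclear minus cytoplasmic ring GR-EGFP intensity difference per well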
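Medium: Induction medium lacking tetracycline, stripped serum | Probe or stimulus: 1.0 µM final dexamethasone stimulus | Schedule: 48 h induction, then 1 h compound, then 30 min agonist, 37 °C | Signal: Automated 10x imaging of fixed Hoechst-stained cells | Evaluation: Per-cell GR-EGFP intensity, nucleus versus surrounding cytoplasmic ring, well-averaged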
Mdm2 MdmX conf: human Mdm2/MdmX binding inhibition, confirmed; shares compounds with Mdm2 MdmX PPI; inhibition, % at 8 µM; luminescent assay; AID 489028; 55% of 10,000 active; in the data active = inhibition above about 40%
FLuc counter: full-length luciferase inhibition in Mdm2/MdmX counter-screen; shares compounds with Mdm2 MdmX PPI; SaOS-2 full-length luciferase counterscreen, luminescence; inhibition, % at 8 µM; 77% of 6,200 active; AID 504607;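 active = mean inhibition at 8 µM reaching about 37%, which flags the compound as non-specific, limit read from the data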;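 also: p53-null SaOS-2 cells with luciferase driven by a doxycycline-inducible promoter; compound on cells about two nights before reading with doxycycline added after day one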
Starred values were filed as active, the others as inactive; / = no result shown. Compounds with a hit are over-represented: about 3.7% of the library has one in this group of screens.

SMILES	Mdm2 MdmX PPI	UPR XBP1 act	B2AR ag	UPR CHOP act	Mdm2 ligase inh	Dynein transport	Mdm2 MdmX conf	FLuc counter
COc1ccc(C(=O)Nc2cc(C)nn2-c2nc3ccccc3[nH]2)c(OC)c1	51.2*	9.7	8.3	0.3	-19.5	-0.305	32.6	/
Cc1ccc(/C=N/NC(=O)CSc2nc3ccccc3c(=O)n2-c2ccccc2)s1	27.4	-2.5	16.5	2.0	/	-0.226	/	/
Cc1ccc2sc(N(CCCN(C)C)C(=O)CCS(=O)(=O)c3ccccc3)nc2c1C	60.3*	-9.4	9.8	-10.1	/	/	56.7*	29.9
Cc1ccc(NC(=O)CSc2nc3c([nH]c4ccccc43)c(=O)n2C)cc1	37.7	6.1	-25.2	20.2	-18.1	-0.056	/	/
CCOC(=O)c1c(NC(=O)COc2ccccc2)sc2c1CC(C)(C)NC2(C)C	77.0*	11.2	13.1	-1.4	-13.1	-0.41	41.4*	54.4*
Oc1ccccc1/C=N/Nc1cc(N2CCCC2)nc(N2CCCC2)n1	50.0	-1.6	26.9	8.3	-1.7	-1.26	29.6	/
CCc1ccc(CN2CCCC(C(=O)Nc3ccc(-c4cscn4)cc3)C2)o1 (stereo unspecified)	13.7	-2.7	-13.4	0.8	/	/	/	/
O=C(c1ccccc1-c1ccccc1)N1CCN(c2ccccn2)CC1	58.8*	-0.6	-10.0	-1.1	0.4	0.445	58.1*	50.1*
COc1cccc(N2CC(C(=O)Nc3nnc(SCC(=O)NCc4ccco4)s3)CC2=O)c1 (stereo unspecified)	-0.8	-4.0	35.9	0.2	/	/	/	/
CCOC(CNC(=O)C(=O)Nc1cc2c3c(c1)CCN3C(=O)CC2)OCC	-9.7	-0.9	2.9	0.4	/	/	/	/
CC1=C(C(=O)OCc2cc(C)on2)N2C(=O)[C@@H](NC(=O)OCc3cc(C)on3)[C@H]2SC1	-5.4	-0.4	-1.8	1.6	/	/	/	/
Cc1ccc(-c2nnc(N3CCN(C(=O)c4cccs4)CC3)c3ccccc23)cc1	55.0*	-4.8	16.5	1.3	-11.0	-0.0977	12.8	/
CCN(CC(=O)Nc1ccc(OC)cc1)C(=O)c1cc(-c2cccs2)nn1-c1ccccc1	60.4*	-3.4	14.1	5.5	/	/	55.0*	90.4*
Nc1cc(OCC(F)(F)F)cc([N+](=O)[O-])c1	-20.0	0.1	4.3	0.1	-3.0	-0.379	/	/
Cc1[nH]n(-c2ccccc2)c(=O)c1/C=N/Nc1nncc(-c2ccccc2)n1	88.0*	0.8	-0.2	5.1	-24.2	1.26	86.3*	54.7*
COc1ccc2oc(/C=C/N(C)C)c(C(=O)c3ccc(Cl)cc3)c2c1	78.6*	-1.1	3.3	0.9	-8.7	-0.331	25.6	/
Cc1ccc(S(=O)(=O)c2nnn3c2nc(NCCCN2CCCC2=O)c2ccccc23)cc1C	34.1	-0.8	-4.5	1.4	/	/	/	/
CC1(c2ccccc2Cl)NC(=O)N(CC(=O)NCc2ccc3c(c2)OCO3)C1=O (stereo unspecified)	5.3	-0.3	13.7	-0.2	/	/	/	/
Clc1cc(Br)ccc1NCc1cccnc1	23.0	-5.9	16.5	2.7	/	/	/	/
CCc1nnc(NC(=O)CCc2ccc(C)o2)s1	5.2	-2.5	18.5	1.1	-10.1	1.04	/	/
COc1cc(C(=O)OCCCN2CCCN(CCCOC(=O)c3cc(OC)c(OC)c(OC)c3)CC2)cc(OC)c1OC	61.3*	-7.8	-8.6	-0.2	/	/	40.9*	86.3*
CCOc1ccccc1N1C(=O)c2ccc(S(=O)(=O)c3ccc(C(=O)O)cc3)cc2C1=O	19.5	-2.5	1.2	-1.8	/	/	/	/
